The source made the active and inactive calls. The rule behind the calls is not given here.
Assays:
8305C [1] = assay: Induction of apoptosis in human 8305C cells assessed as caspase-3 activation at 50 uM after 24 hrs by fluorescence microscopic analysis (reference value: 3.22 +/- 1%); format: functional
8305C [2] = assay: Induction of apoptosis in human 8305C cells assessed as DNA fragmentation at 50 uM after 24 hrs by SYBR green-1 staining-based electrophoretic analysis; format: functional, cell-based
Summary of the method: (§1)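 After 24 h of treatment, DNA was extracted from untreated and treated cells. Fragments were separated on a 2% agarose gel with SYBR Green I staining, and GAPDH-1 served as the reference gene.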

FTC-133 [3] = assay: Induction of apoptosis in human FTC-133 cells assessed as caspase-3 activation at 50 uM after 24 hrs by fluorescence microscopic analysis (reference value: 2.51 +/- 1%); format: functional
8305C [4] = assay: Cytotoxicity against human 8305C cells assessed as reduction in cell viability after 24 hrs by MTT assay; format: functional, cell-based
Summary of the method: (§2)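 Cells seeded at 6 × 10^5 per well and exposed to 5–100 µM for 24 h at 37 °C in 5% CO2. Then 0.5% MTT in PBS (pH 7.4) was added for 1 h, supernatant replaced with DMSO, and OD read at 570 nm. IC50 was read graphically from dose-effect curves. Values are mean ± SD of four independent experiments, each run in triplicate.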

FTC-133 [5] = assay: Cytotoxicity against human FTC-133 cells assessed as reduction in cell viability at 50 uM after 24 hrs by MTT assay; format: functional, cell-based
Summary of the method: (§3)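 Cultures were treated at 50 µM for 24 h at 37 °C in 5% CO2 alongside untreated controls. Viability was read by MTT reduction (0.5% MTT in PBS pH 7.4, 1 h), with formazan dissolved in DMSO and OD measured at 570 nm.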

FTC-133 [6] = assay: Induction of apoptosis in human FTC-133 cells assessed as DNA fragmentation at 50 uM after 24 hrs by SYBR green-1 staining-based electrophoretic analysis; format: functional, cell-based; summary of the method: as §1
8305C [7] = assay: Cytotoxicity against human 8305C cells assessed as reduction in cell viability at 50 uM after 24 hrs by MTT assay; format: functional, cell-based; summary of the method: as §3
FTC-133 [8] = assay: Cytotoxicity against human FTC-133 cells assessed as reduction in cell viability after 24 hrs by MTT assay; format: functional, cell-based; settings: FTC-133, 24 h; summary of the method: as §2

Row | Structure (SMILES) | Activity (8305C [1]) | Activity (8305C [2]) | Activity (FTC-133 [3]) | IC50 (8305C [4]) | Activity (FTC-133 [5]) | Activity (FTC-133 [6]) | Activity (8305C [7]) | IC50 (FTC-133 [8])
1 | O=C1CN2/C(=N/c3ccc4ccc5cccc6ccc3c4c56)OCC2CN1c1ccccc1 (configuration not stated) | 18.24% | Active | 29.3% | 80.3 µM | Active | Active | Active | 74.2 µM
2 | O=C1CN2/C(=N/c3cccc4ccccc34)OCC2CN1C1CCCCC1 (configuration not stated) | 78.56% | Active | 90.56% | 61 µM | Active | Active | Active | 44.8 µM
3 | O=C1CN2/C(=N/c3ccc4ccc5cccc6ccc3c4c56)OCC2CN1C1CCCCC1 (configuration not stated) | 68.3% | Active | 89.24% | 68.5 µM | Active | Active | Active | 48.3 µM
4 | O=C1CN2/C(=N/c3ccccc3)OCC2CN1C1CCCCC1 (configuration not stated) | 75.88% | Active | 88.68% | 70.7 µM | Active | Active | Active | 50 µM

From ChEMBL document CHEMBL2417413, “Synthesis and biological evaluation of 1,7,8,8a-tetrahydro-3H-oxazolo[3,4-a]pyrazin-6(5H)-ones as antitumoral agents” (Bioorg Med Chem, 2013)
